Assay outcomes from PubChem BioAssay.
Only some compounds are listed: those with a hit (about 4.6% of all), similar ones and a draw of the others.
OX1R antag-1 – antagonists of human orexin 1 receptor (OX1R). hit rate 1.8% among 330,000. inhibition, % at 6.6 µM. OX1R-expressing cells, FRET antagonist read-out. Orexin/Hypocretin receptor type 1 (Homo sapiens), O43613. AID 485270, 2010; in the data active = inhibition mostly above about 38%, no sharp cut-off; inactive = mostly below about 40%
TAAR1 agonist – human TAAR1 agonists, primary screen, Fluo-8 calcium fluorescence, CHO RD-HGA16 cells. Trace amine-associated receptor 1 (Homo sapiens), Q96RJ0. vehicle wells 0%, saturating PEA agonist 100%. activation, % at 3 µM. hit rate 0.99% among 360,000. AID 624467, 2012;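 active = activation above the mean activation of all test compounds in the run plus 3 SD, cut at about 38% in these data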
Target sequence (Q96RJ0 whole entry, looked up): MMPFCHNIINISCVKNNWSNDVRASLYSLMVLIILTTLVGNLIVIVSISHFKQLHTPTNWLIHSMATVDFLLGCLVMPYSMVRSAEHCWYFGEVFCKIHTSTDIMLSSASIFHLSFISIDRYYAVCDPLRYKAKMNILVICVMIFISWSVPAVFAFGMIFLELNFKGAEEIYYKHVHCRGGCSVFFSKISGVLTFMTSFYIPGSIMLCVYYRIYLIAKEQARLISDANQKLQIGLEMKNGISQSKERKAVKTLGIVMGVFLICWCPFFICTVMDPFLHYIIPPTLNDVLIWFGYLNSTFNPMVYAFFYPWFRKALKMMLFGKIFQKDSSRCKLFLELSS
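System: CHO-derived RD-HGA16 cells with stable Gα16 and human TAAR1. Times: 17-24 h plating, Fluo-8 75 min 37 °C, 30 min RT. Measured by: calcium-sensitive Fluo-8 signal, excitation 470-495, emission 515-575 nm. Read-out basis: % activation relative to PEA EC100 response. Control set: DMSO and PEA EC100. Repeats: no replicates (n 1).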
CHO parental Ca – ATP-evoked calcium signal inhibitors, parental CHO, primary screen, counter-screen for OX1R antagonist project, cell-based, fluorescence, Fluo-8 calcium dye; parental CHO-K1, ATP-induced calcium, Fluo-8 fluorescence; inhibition, % at 5.6 µM; hit rate 0.63% among 330,000;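 active = inhibition above that plate's mean sample inhibition plus 3 SD, cut at about 26% in these data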
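Material: Parental CHO cells | Reagent: ATP | Compound dosing: Single nominal dose of 5.6 µM per compound | Detection: Intracellular calcium via Fluo-8 no-wash fluorescent dye | Read-out: % inhibition of ATP-induced calcium mobilization | Benchmarks: Low control ATP plus DMSO, high control DMSO only | Replicates: Singlicate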
OX1R antag-2 – OX1R (HCRTR1) antagonists, primary screen, fluorescence, CHO/OX1R cells, Fluo-8 calcium, orexin A | AID 434989, 2010 | inhibition, % at 5 µM | Fluo-8 calcium fluorescence | hit rate 0.43% among 330,000;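 active = inhibition above its plate's threshold, mean inhibition of all tested compounds on the plate plus 3 SD, cut at about 37% in these data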
TAAR1 antag – human TAAR1 antagonists, primary screen, Fluo-8 calcium fluorescence, CHO RD-HGA16 cells. inhibition, % at 3 µM. hit rate 1.5% among 360,000. AID 624466, 2012. antagonist;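 active = inhibition above a per-plate cutoff, the mean inhibition of test compounds on that plate plus 3 SD, cut at about 49% in these data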
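System: CHO RD-HGA16 cells bearing hTAAR1. Reagent: EC80 β-phenethylamine stimulus. Schedule: seeding 17-24 h prior, 75-min 37 °C, 30-min RT dye loading. Signal: Fluo-8 intracellular calcium dye fluorescence, real-time kinetic reads. Read-out: % inhibition from peak post-agonist over basal fluorescence ratio. Benchmarks: vehicle wells and EC80 agonist wells. Replicates: n of 1.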
GPR7 antagonist – GPR7 receptor antagonists, primary screen, cell-based, fluorescence, single concentration | Neuropeptides B/W receptor type 1 (Homo sapiens), P48145 | GPR7-expressing cells, fluorescence antagonist assay | inhibition, % at 4.4 µM | hit rate 1.1% among 290,000 | AID 1861, 2009; in the data active = inhibition above about 16%, passing the limit was not always enough;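 also: cells stimulated with the agonist NPW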
Target sequence (P48145 whole entry, looked up): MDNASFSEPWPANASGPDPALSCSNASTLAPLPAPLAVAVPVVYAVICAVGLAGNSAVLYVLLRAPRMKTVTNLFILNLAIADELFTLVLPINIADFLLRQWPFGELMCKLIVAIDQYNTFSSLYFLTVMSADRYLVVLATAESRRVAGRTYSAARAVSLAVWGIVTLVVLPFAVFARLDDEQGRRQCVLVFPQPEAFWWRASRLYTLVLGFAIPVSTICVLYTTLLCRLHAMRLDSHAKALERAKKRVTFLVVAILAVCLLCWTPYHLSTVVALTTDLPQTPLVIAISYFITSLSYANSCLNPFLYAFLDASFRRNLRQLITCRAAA
Hits are given with their value; – = inactive; · = no result shown.

SMILES | OX1R antag-1 | TAAR1 agonist | CHO parental Ca | OX1R antag-2 | TAAR1 antag | GPR7 antagonist
COc1ccc(-n2nnnc2SCc2nc3ccccc3s2)cc1 | – | – | – | – | – | –
CCCN(CCC)Cc1c(C(=O)N/N=C/c2cccs2)nnn1-c1nonc1N | – | – | – | – | – | –
CN(C)c1ccc(-c2ccnc3c2CC(C)(C(=O)NCC2CCOCC2)O3)cc1 (stereo unspecified) | · | – | · | · | – | ·
O=S(=O)(c1cccc2cccnc12)n1cnc2ccccc21 | – | – | – | – | – | 12
CC1Cc2ccccc2N1c1ncnc2nc[nH]c12 (stereo unspecified) | 74 | · | – | – | · | –
O=C(Nc1cc(S(=O)(=O)N2CCOCC2)ccc1N1CCCCC1)c1cc(-c2ccccn2)nc2ccccc12 | – | – | – | – | – | –
COc1ccc(N/C(N)=N/c2nc(C)cc(C)n2)cc1 | · | – | · | · | 55 | ·
O=C(NCCc1ccccc1)c1ccc(NC(=O)C2CCCCC2)cc1 | · | – | · | · | 48.9 | ·
Cc1ccc(OCCNS(=O)(=O)c2ccc(N3CCCC3=O)cc2)cc1C | 34.7 | – | – | – | – | –
CCN1C(=O)C(CC(=O)Nc2ccccc2Cl)N(NC(=O)c2cccc(F)c2)C1=S (stereo unspecified) | 74.6 | – | – | – | – | –
Cc1ccc(-n2cc(CN3CCC(CO)(Cc4ccccc4)CC3)cn2)cc1 | – | – | – | – | – | 20
Fc1ccccc1NC(=S)NCCc1ccccc1 | – | 56 | – | – | – | –
COc1cc2c(cc1OC)[C@](C)(c1ccccc1)C[C@@H]2NCC=C(C)C | · | – | · | · | – | ·
CCOC(=O)C1=C(C)Nc2ccccc2N/C1=N\S(=O)(=O)c1ccc(Cl)cc1 | 29.6 | – | – | – | – | ·
CCOC(=O)Cc1cnc(NC(=O)Cn2nnc(-c3ccc(OCC)cc3)n2)s1 | – | – | – | – | – | –
COCC(=O)N1C[C@H]2CON(C)[C@H]2C[C@H]1c1cccc(-c2cc(Cl)cc(Cl)c2)c1 | · | – | · | · | – | ·
Cc1ccccc1-c1cc(C(=O)NCc2cccc(C(F)(F)F)c2)n(CC2CC(c3cccnc3)=NO2)n1 (stereo unspecified) | – | – | – | – | 55 | ·
Cn1cccc1CC(=O)N/N=C\c1c2ccccc2cc2ccccc12 | 39 | – | – | – | – | –
O=C(C[n+]1ccccc1)N/N=C/c1cc(Br)cc(Br)c1O | 29 | · | – | – | · | –
O=C(Cn1cnc([N+](=O)[O-])c1)NCc1ccc(F)cc1 | – | – | – | – | – | –
Cc1cc(/C=C\c2ccc3cc(N(C)C)ccc3[n+]2C)c(C)n1-c1ccccc1 | 80 | · | 54 | 51 | · | ·
CCCCCc1nc2sc3c(c2c(=O)n1NC(=O)c1ccc([N+](=O)[O-])cc1)CC(C)(C)OC3 | 53.4 | – | – | – | – | –
CN(C)C(=O)C1CCC(=O)N1Cc1cccs1 (stereo unspecified) | – | – | – | – | – | 16.2
C#CCOCCOCCOCCNc1nc(N2CCN(C(=O)CCCCCCCCCCNC(=O)[C@H]([C@@H](C)CC)n3cc(CCCCCN)nn3)CC2)nc(N2CCN(C(=O)CCCCCCCCCCNC(=O)[C@H](CO)n3cc(CCCCCN)nn3)CC2)n1 | – | · | 68.0 | – | · | ·
Nc1nc(-c2ccccc2)cc(N2CCCCC2)n1 | – | – | – | – | – | 14
SMILES | OX1R antag-1 | TAAR1 agonist | CHO parental Ca | OX1R antag-2 | TAAR1 antag | GPR7 antagonist
COc1ccccc1CNC(=O)COC(=O)/C=C/c1cccs1 | – | – | – | – | – | 19
O=S(=O)(NCc1csc(-c2ccccc2)n1)c1ccc(Cl)s1 | – | – | – | – | – | –
O=S(=O)(Nc1ccc2c(c1)OCCO2)c1ccc2oc3ccccc3c2c1 | 65 | – | – | – | – | –
O=C(O)CNC(=S)NCc1ccccc1 | – | – | – | – | – | –
O=C(NCCN1CCC(n2c(=O)[nH]c3ccccc32)CC1)c1cccc(Cl)c1 | · | – | · | · | – | ·
O=C(Oc1ccc2ccccc2c1Br)N1CCCCCC1 | – | – | 33 | – | – | –
O=C(Cn1nnc(N2CCOCC2)n1)NN=Cc1ccccc1Cl | · | – | · | · | – | ·
COCCN1C(=O)CSCC1(C)C(=O)NCc1ccccc1 (stereo unspecified) | · | – | · | · | – | ·
O=C(N/N=C/c1c[nH]c2ccc(Br)cc12)c1ccc2c(c1)OCO2 | 68.6 | – | – | – | – | –
COc1ccc(CN(C(=O)CSc2nnc(-c3ccccc3F)o2)c2ccc(F)cc2)cc1 | – | · | 26 | – | · | –
Cc1csc(-c2nc3ccccc3n2C(C(=O)NC(C)(C)C)c2ccccc2)c1 (stereo unspecified) | · | – | · | · | – | ·
Cn1c(=O)n(C)c2cc(NC(=O)c3ccccc3)ccc21 | · | – | · | · | – | ·
COCCn1c(C)cc(C(=O)CN2C(=O)NC3(CCCCCC3)C2=O)c1C | 29.6 | – | – | – | – | ·
O=S1(=O)N[C@@H](Cc2ccccc2)COc2cccc(NCCO)c21 | · | – | · | · | – | ·
O=C(Nc1ccc(Br)cc1)c1cccc(N2C(=O)C3C4CCC(C4)C3C2=O)c1 (stereo unspecified) | – | – | – | – | 49 | –
Cc1ccc(NC(=S)N(CCCN2CCCC2)Cc2cccn2Cc2ccc(Cl)cc2)cc1Cl | – | – | – | – | – | –
O=S(=O)(NCc1csc(-c2cccnc2)n1)c1ccc(F)cc1 | – | – | – | – | – | –
O=C(NC1CCCCC1)C(c1ccc(C(F)(F)F)cc1)n1c(=O)c(-c2ccco2)nc2ccccc21 (stereo unspecified) | · | – | · | · | – | ·
CN(c1cc(Cl)c2c(c1)OCO2)c1cc2c(c3c1ccn3C)C1CCC2C1 (stereo unspecified) | · | – | · | · | – | ·
Fc1ccc([C@@H]2CCNC[C@H]2COc2ccc3c(c2)OCO3)cc1 | – | – | – | – | – | 31.8
CC(C)(C)c1ccc(S(=O)(=O)Nc2ccc(Cc3ccncc3)cc2)cc1 | – | 46 | – | – | – | –
